Measurements as given in ChEMBL document CHEMBL1129461 (J Med Chem, 1996).

How the values were obtained:
[1] = target: Protein kinase C alpha type (Homo sapiens, UniProt P17252); test: Evaluated against recombinant human Protein kinase C alpha
Procedure, shortened: (§1)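 Recombinant human PKC isozymes expressed in SF9 cells via baculovirus, partly purified (50–90%). 32P transfer from 30 μM [32P]ATP to 200 μg/mL histone IIIS in 20 mM Hepes pH 7.5, 10 mM MgCl2, EGTA, CaCl2, phosphatidylserine, and diacylglycerol at the isozyme-dependent level giving half-maximal activation. 10 min at 30 °C, TCA stop, filter counting. No-lipid background subtracted.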

[2] = target: T1, Protein kinase C beta type (Homo sapiens, UniProt P05771); test: Evaluated against recombinant human Protein kinase C beta 2; procedure, shortened: as §1
[3] = target: T1, Protein kinase C beta type; test: Evaluated against recombinant human Protein kinase C beta 1; procedure, shortened: as §1
[4] = target: Protein kinase C gamma type (Homo sapiens, UniProt P05129); test: Evaluated against recombinant human Protein kinase C gamma; procedure, shortened: as §1
[5] = target: T2, Protein kinase C eta type (Homo sapiens, UniProt P24723); test: Evaluated against recombinant human Protein kinase C eta; procedure, shortened: as §1
[6] = target: Protein kinase C delta type (Homo sapiens, UniProt Q05655); test: Evaluated against recombinant human Protein kinase C delta; procedure, shortened: as §1
[7] = Evaluated against bovine heart Protein Kinase A (PKA)
[8] = target: T3, Protein kinase C epsilon type (Homo sapiens, UniProt Q02156); test: Evaluated against recombinant human Protein kinase C epsilon; procedure, shortened: as §1
T3 sequence (Q02156 whole entry): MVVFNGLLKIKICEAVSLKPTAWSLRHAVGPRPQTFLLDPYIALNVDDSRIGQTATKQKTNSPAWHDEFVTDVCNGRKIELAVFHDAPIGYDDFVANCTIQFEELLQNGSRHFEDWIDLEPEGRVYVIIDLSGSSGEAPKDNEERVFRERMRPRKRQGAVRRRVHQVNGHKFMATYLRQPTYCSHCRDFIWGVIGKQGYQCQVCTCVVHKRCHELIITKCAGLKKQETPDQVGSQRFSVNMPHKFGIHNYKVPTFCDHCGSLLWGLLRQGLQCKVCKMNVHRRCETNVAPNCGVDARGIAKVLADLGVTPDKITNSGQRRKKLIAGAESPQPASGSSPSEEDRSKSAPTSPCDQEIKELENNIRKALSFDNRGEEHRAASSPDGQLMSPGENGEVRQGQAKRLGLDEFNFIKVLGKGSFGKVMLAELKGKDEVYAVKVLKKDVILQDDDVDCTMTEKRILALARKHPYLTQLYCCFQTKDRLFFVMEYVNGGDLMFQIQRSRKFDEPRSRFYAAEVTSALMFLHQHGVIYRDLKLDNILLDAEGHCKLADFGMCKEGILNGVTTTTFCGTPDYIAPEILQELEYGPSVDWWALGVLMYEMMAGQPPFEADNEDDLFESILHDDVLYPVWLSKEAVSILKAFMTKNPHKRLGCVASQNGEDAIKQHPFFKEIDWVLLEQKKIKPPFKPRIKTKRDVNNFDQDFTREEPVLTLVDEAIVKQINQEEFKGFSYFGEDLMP

[9] = Inhibition of rat brain Ca 2+/Calmodulin dependent kinase
Procedure, shortened: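 Ca2+/calmodulin kinase isolated from rat brain homogenate; 50 mM Tris-HCl pH 7.5, 5 mM β-mercaptoethanol, 400 μM EGTA, 700 μM CaCl2, 10 mM MgCl2, 200 μg/mL histone type HA, 30 μM [γ-32P]ATP, inhibitor in DMSO. Room temperature 10 min, ice-cold TCA plus BSA stop, precipitate filtered and β-counted.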

[10] = Inhibition of rat brain Casein kinase II
Procedure, shortened: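 Casein kinase II isolated from rat brain homogenate; 20 mM Tris-HCl pH 7.5, 5 mM NaF, casein substrate, 10 mM MgCl2, 30 μM [γ-32P]ATP, inhibitor in DMSO. Room temperature 10 min, stopped with ice-cold TCA plus BSA; precipitate filtered onto glass fiber and β-counted.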

[11] = target: neutrophil superoxide release (Homo sapiens); test: Inhibition of neutrophil superoxide release
[12] = target: Proto-oncogene tyrosine-protein kinase Src (Homo sapiens, UniProt P12931); test: Inhibition of src Protein Tyrosine Kinase
Procedure, shortened: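 p60src tyrosine kinase with Raytide peptide substrate, run by the supplier's protocol except that Triton X-100 replaced Brij 35.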

[13] = target: T2, Protein kinase C eta type; test: Inhibition of recombinant human Protein kinase C eta; procedure, shortened: as §1

Protein kinase C delta type, sequence (Q05655 whole entry): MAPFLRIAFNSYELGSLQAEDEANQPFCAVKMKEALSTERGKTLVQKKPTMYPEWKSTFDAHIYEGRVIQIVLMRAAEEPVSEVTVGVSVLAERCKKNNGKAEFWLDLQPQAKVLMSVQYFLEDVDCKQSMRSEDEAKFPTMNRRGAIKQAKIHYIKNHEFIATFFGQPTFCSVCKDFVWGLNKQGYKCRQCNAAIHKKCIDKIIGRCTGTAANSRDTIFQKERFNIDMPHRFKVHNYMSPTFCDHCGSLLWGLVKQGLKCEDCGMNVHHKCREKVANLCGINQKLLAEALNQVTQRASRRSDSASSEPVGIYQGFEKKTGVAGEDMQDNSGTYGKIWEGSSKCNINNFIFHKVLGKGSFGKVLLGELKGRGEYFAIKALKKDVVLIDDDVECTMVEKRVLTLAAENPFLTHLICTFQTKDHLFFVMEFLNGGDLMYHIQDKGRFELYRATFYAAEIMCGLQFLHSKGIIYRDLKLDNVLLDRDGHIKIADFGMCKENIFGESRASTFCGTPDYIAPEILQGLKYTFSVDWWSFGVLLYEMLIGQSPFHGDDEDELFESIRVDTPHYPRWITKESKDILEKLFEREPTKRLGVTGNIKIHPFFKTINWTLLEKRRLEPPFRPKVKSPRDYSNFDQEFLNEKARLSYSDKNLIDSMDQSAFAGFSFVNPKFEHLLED
T1 sequence (P05771 whole entry): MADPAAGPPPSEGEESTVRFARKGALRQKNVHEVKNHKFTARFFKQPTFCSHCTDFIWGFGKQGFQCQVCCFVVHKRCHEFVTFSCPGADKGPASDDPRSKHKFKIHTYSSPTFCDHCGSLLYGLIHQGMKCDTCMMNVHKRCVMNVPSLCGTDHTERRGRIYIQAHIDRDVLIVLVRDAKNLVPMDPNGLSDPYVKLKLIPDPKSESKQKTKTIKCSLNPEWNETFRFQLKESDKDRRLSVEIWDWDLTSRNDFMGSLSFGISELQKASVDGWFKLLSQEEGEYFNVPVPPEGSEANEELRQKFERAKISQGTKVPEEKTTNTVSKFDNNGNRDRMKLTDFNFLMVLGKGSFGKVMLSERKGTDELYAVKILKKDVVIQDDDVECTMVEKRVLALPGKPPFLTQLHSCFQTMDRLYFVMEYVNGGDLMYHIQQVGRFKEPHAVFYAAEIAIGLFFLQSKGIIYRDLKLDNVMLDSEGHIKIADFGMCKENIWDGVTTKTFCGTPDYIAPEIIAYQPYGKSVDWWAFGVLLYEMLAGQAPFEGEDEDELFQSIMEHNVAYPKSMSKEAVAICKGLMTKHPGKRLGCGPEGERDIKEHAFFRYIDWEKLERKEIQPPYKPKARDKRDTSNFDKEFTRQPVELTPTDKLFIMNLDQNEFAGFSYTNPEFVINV
T2 sequence (P24723 whole entry): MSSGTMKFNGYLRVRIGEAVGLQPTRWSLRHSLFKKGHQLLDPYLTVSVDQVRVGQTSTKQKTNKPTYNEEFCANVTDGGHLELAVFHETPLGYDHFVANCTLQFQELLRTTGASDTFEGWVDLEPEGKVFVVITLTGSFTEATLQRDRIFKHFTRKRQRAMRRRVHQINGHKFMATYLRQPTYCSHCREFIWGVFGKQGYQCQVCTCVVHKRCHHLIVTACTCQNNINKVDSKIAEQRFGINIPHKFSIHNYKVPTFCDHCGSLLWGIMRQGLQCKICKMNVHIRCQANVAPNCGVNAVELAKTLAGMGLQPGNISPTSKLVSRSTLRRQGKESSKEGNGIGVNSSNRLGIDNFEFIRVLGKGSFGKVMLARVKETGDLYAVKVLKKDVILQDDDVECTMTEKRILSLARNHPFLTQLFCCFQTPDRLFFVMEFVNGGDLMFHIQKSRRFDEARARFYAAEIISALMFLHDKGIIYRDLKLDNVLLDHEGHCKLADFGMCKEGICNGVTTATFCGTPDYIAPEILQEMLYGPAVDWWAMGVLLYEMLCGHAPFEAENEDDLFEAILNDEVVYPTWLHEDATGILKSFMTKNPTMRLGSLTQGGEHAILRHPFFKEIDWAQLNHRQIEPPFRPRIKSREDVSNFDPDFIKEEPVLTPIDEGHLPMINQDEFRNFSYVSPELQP
Proto-oncogene tyrosine-protein kinase Src, sequence (P12931 2-536 limits assumed): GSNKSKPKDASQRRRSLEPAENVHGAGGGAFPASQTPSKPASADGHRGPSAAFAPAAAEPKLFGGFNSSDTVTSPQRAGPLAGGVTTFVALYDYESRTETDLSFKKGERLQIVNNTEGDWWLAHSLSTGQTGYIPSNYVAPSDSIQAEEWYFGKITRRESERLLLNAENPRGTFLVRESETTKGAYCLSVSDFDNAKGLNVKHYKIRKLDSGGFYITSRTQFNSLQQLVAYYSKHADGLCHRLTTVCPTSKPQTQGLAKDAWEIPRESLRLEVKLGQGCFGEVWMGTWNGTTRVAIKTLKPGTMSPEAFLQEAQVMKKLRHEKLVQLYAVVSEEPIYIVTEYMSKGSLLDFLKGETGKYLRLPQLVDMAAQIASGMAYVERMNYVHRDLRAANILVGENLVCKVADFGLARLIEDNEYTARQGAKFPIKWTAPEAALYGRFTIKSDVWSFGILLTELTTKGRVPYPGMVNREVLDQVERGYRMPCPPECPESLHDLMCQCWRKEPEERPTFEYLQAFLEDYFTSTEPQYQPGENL

IC50 [1] [nM]	IC50 [2] [nM]	IC50 [3] [nM]	IC50 [4] [nM]	IC50 [5] [nM]	IC50 [6] [nM]	IC50 [7] [nM]	IC50 [8] [nM]	IC50 [9] [nM]	IC50 [10] [nM]	IC50 [11] [nM]	IC50 [12] [nM]	IC50 [13] [nM]	SMILES
7800	750	460	4100	170	300	–	–	–	–	–	–	–	COC(=O)c1cccc(O)c1C(=O)c1c(O)cc(C(=O)OCCCc2ccc(O)cc2)cc1O
2200	250	110	380	500	100	–	–	–	–	–	–	–	COC(=O)c1cccc(O)c1C(=O)c1c(O)cc(C(=O)OC2CNCC2Cc2ccc(O)cc2)cc1O (configuration not stated)
220	20	20	250	10	20	> 50000	240	–	–	–	–	–	O=C(OC1CCCC1Oc1ccc(O)cc1)c1cc(O)c(C(=O)c2c(O)cccc2C(=O)O)c(O)c1 (configuration not stated)
410	30	40	250	20	30	> 50000	280	> 50000	> 50000	–	–	–	CC(CCc1ccc(O)cc1)OC(=O)c1cc(O)c(C(=O)c2c(O)cccc2C(=O)O)c(O)c1 (configuration not stated)
45000	2800	–	–	18000	22000	> 50000	> 50000	–	–	–	–	–	O=C(NC(COC(=O)c1cc(O)c(C(=O)c2c(O)cccc2C(=O)O)c(O)c1)Cc1ccc(O)cc1)c1ccccc1 (configuration not stated)
3300	370	960	1400	250	290	> 50000	30000	–	–	–	–	–	O=C(OCCCCc1ccc(O)cc1)c1cc(O)c(C(=O)c2c(O)cccc2C(=O)O)c(O)c1
23000	430	220	5000	390	410	> 50000	> 50000	–	–	–	–	–	CS(=O)(=O)NC(COC(=O)c1cc(O)c(C(=O)c2c(O)cccc2C(=O)O)c(O)c1)Cc1ccc(O)cc1 (configuration not stated)
18000	340	2200	4500	< 50	360	> 50000	38000	–	–	930	–	–	COC(=O)c1cccc(O)c1C(=O)c1c(O)cc(C(=O)OC[C@@H](Cc2ccc(O)cc2)NS(=O)(=O)c2ccccc2)cc1O
18000	830	1600	1600	500	220	> 50000	47000	–	–	–	–	–	O=C(OCC(COc1ccc(O)cc1)NS(=O)(=O)c1ccccc1)c1cc(O)c(C(=O)c2c(O)cccc2C(=O)O)c(O)c1 (configuration not stated)
18000	3000	3600	2900	2300	820	> 50000	> 50000	–	–	–	–	–	O=C(NC(COC(=O)c1cc(O)c(C(=O)c2c(O)cccc2C(=O)O)c(O)c1)Cc1ccc(O)cc1)c1ccc(O)cc1 (configuration not stated)
67	30	30	30	20	23	60	–	–	–	–	–	–	O=C(NC1CNCCCC1OC(=O)c1cc(O)c(C(=O)c2c(O)cccc2C(=O)O)c(O)c1)c1ccc(O)cc1 (racemic)
160	20	20	130	10	30	–	500	–	–	–	–	–	O=C(OC1CCCC1Cc1ccc(O)cc1)c1cc(O)c(C(=O)c2c(O)cccc2C(=O)O)c(O)c1 (stereo in doubt; 20b)
1900	20	230	2600	20	30	> 50000	2300	–	–	–	–	–	O=C(OC[C@H](Cc1ccc(O)cc1)NS(=O)(=O)c1ccccc1)c1cc(O)c(C(=O)c2c(O)cccc2C(=O)O)c(O)c1
–	–	–	–	–	20	40	–	30	–	–	> 10000	–	O=C(N[C@@H]1CNCCC[C@H]1OC(=O)c1cc(O)c(C(=O)c2c(O)cccc2C(=O)O)c(O)c1)c1ccc(O)cc1 [BALANOL]
210	7	30	470	3	3	> 50000	460	–	–	–	–	–	O=C(OC[C@@H](Cc1ccc(O)cc1)NS(=O)(=O)c1ccccc1)c1cc(O)c(C(=O)c2c(O)cccc2C(=O)O)c(O)c1
3200	1800	2800	2700	35000	2600	> 50000	39000	–	–	–	–	–	O=C(OCC(Cc1ccc(O)cc1)NS(=O)(=O)c1ccc2ccccc2c1)c1cc(O)c(C(=O)c2c(O)cccc2C(=O)O)c(O)c1 (configuration not stated)
4000	500	880	4200	1400	270	> 50000	30000	–	–	–	–	–	CN(C)C(COC(=O)c1cc(O)c(C(=O)c2c(O)cccc2C(=O)O)c(O)c1)Cc1ccc(O)cc1 (configuration not stated)
11000	7500	4500	6600	230	410	8400	13000	–	–	–	–	–	O=C(NCCOC(=O)c1cc(O)c(C(=O)c2c(O)cccc2C(=O)O)c(O)c1)c1ccc(O)cc1
260	30	10	40	20	5	–	1800	–	–	–	–	–	O=C(OC1CNCC1Cc1ccc(O)cc1)c1cc(O)c(C(=O)c2c(O)cccc2C(=O)O)c(O)c1 (configuration not stated)
> 50000	2800	11000	4800	–	1900	> 50000	> 50000	–	–	–	–	3300	O=C(OCC(NS(=O)(=O)c1ccccc1)c1ccc(O)cc1)c1cc(O)c(C(=O)c2c(O)cccc2C(=O)O)c(O)c1 (configuration not stated)
1400	90	100	1700	40	50	> 50000	4500	–	–	–	–	–	COC(=O)c1cccc(O)c1C(=O)c1c(O)cc(C(=O)OC2CCCC2Cc2ccc(O)cc2)cc1O (configuration not stated)
110	30	220	220	20	40	> 50000	320	32000	> 50000	–	> 12500	–	O=C(OCC(Cc1ccc(O)cc1)NS(=O)(=O)c1ccccc1)c1cc(O)c(C(=O)c2c(O)cccc2C(=O)O)c(O)c1 (configuration not stated)
1900	270	210	830	< 50	130	> 50000	4100	–	–	–	–	–	O=C(OCCCc1ccc(O)cc1)c1cc(O)c(C(=O)c2c(O)cccc2C(=O)O)c(O)c1
40	50	40	10	0.6	0.9	–	50	–	–	–	–	–	O=C(NC1CCCC1OC(=O)c1cc(O)c(C(=O)c2c(O)cccc2C(=O)O)c(O)c1)c1ccc(O)cc1 (configuration not stated)
6100	20	70	3500	100	4200	> 150000	15000	–	–	–	–	–	Cc1ccc(S(=O)(=O)N2CCC[C@@H](OC(=O)c3cc(O)c(C(=O)c4c(O)cccc4C(=O)O)c(O)c3)[C@H](NC(=O)c3ccc(O)cc3)C2)cc1
